ChEMBL document CHEMBL1142433, “Synthesis and pharmacological characterization at glutamate receptors of the four enantiopure isomers of tricholomic acid” (J Med Chem, 2008)

How the values were obtained:
[1] = target: Glutamate receptor ionotropic, kainate 1 (Rattus norvegicus) (UniProt P22756); test: Activity at rat cloned iGluR5 expressed in human HEK293 cells by calcium imaging assay relative to L-glutamate; assay type: cell-based; parameters: concentration or dose not given beside the values
How it was run: (§1)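 Rat iGluR1–6 subtypes cloned and expressed in HEK cells: iGluR2, iGluR5 and iGluR6 as the Q forms; iGluR1–4 marked with subscript "i". Receptor activation was read by Fluo-4 calcium imaging.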

[2] = target: Glutamate receptor ionotropic, kainate 2 (Rattus norvegicus) (UniProt P42260); test: Activity at rat cloned iGluR6 expressed in human HEK293 cells by calcium imaging assay relative to L-glutamate; assay type: cell-based; parameters: concentration or dose not given beside the values; how it was run: as §1
[3] = target: Glutamate receptor 3 (Rattus norvegicus) (UniProt P19492); test: Activity at rat cloned iGluR3 expressed in human HEK293 cells by calcium imaging assay relative to L-glutamate; assay type: cell-based; parameters: concentration or dose not given beside the values; how it was run: as §1
[4] = target: Glutamate receptor 2 (Rattus norvegicus) (UniProt P19491); test: Activity at rat cloned iGluR2 expressed in human HEK293 cells by calcium imaging assay relative to L-glutamate; assay type: cell-based; parameters: concentration or dose not given beside the values; how it was run: as §1
[5] = target: Glutamate receptor 1 (Rattus norvegicus) (UniProt P19490); test: Activity at rat cloned iGluR1 expressed in human HEK293 cells by calcium imaging assay relative to L-glutamate; assay type: cell-based; parameters: concentration or dose not given beside the values; how it was run: as §1
[6] = Displacement of [3H]AMPA from AMPA receptor in rat cortical membrane; assay type: cell membranes
How it was run: (§2)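 Competition binding on rat cortical membranes prepared by the Ransom and Stec method, using [3H]AMPA (AMPA receptors) or [3H]KA (kainate receptors). IC50 in µM reported as mean [pIC50 ± SEM] of at least three individual experiments.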

[7] = Displacement of [3H]KA from kainate receptor in rat cortical membrane; assay type: cell membranes; how it was run: as §2
[8] = target: Glutamate receptor 4 (Rattus norvegicus) (UniProt P19493); test: Activity at rat cloned iGluR4 expressed in human HEK293 cells by calcium imaging assay relative to L-glutamate; assay type: cell-based; parameters: concentration or dose not given beside the values; how it was run: as §1
[9] = target: Metabotropic glutamate receptor 2 (Rattus norvegicus, UniProt P31421); test: Activity at rat cloned mGluR2 expressed in CHO cells assessed as effect on cAMP accumulation; assay type: functional, cell-based
How it was run: (§3)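 Second-messenger functional assay on rat mGluR1a (group I), mGluR2 (group II) and mGluR4 (group III) expressed in CHO cells. EC50 in µM with pEC50, reported as mean [pEC50 ± SEM] of at least three independent experiments.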

[10] = target: Glutamate receptor ionotropic, kainate 1 (Rattus norvegicus, UniProt P22756); test: Activity at rat cloned iGluR5 expressed in human HEK293 cells by calcium imaging assay; assay type: cell-based
[11] = target: Metabotropic glutamate receptor 4 (Rattus norvegicus, UniProt P31423); test: Activity at rat cloned mGluR4 expressed in CHO cells assessed as effect on cAMP accumulation; assay type: functional, cell-based; how it was run: as §3
Glutamate receptor 2 = Glutamate receptor 2 (Rattus norvegicus, UniProt P19491); test: Activity at rat cloned iGluR2 expressed in human HEK293 cells by calcium imaging assay; assay type: cell-based
Glutamate receptor 1 = Glutamate receptor 1 (Rattus norvegicus, UniProt P19490); test: Activity at rat cloned iGluR1 expressed in human HEK293 cells by calcium imaging assay; assay type: cell-based; how it was run: as §1
Glutamate receptor 3 = Glutamate receptor 3 (Rattus norvegicus, UniProt P19492); test: Activity at rat cloned iGluR3 expressed in human HEK293 cells by calcium imaging assay; assay type: cell-based; how it was run: as §1
[12] = target: Metabotropic glutamate receptor 1 (Rattus norvegicus, UniProt P23385); test: Activity at rat cloned mGluR1a expressed in CHO cells assessed as effect on cAMP accumulation; assay type: functional, cell-based; how it was run: as §3
Glutamate NMDA receptor = test: Displacement of [3H]CGP-39653 from NMDA receptor in rat cortical membrane; assay type: cell membranes
How it was run: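 NMDA receptor binding on rat cortical membranes prepared by the Ransom and Stec method, with [3H]CGP39653 as radioligand. Ki in µM reported as mean [pKi ± SEM] of at least three individual experiments.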

[13] = target: Glutamate receptor ionotropic, kainate 2 (Rattus norvegicus, UniProt P42260); test: Activity at rat cloned iGluR6 expressed in human HEK293 cells by calcium imaging assay; assay type: cell-based; how it was run: as §1
Glutamate receptor 4 = Glutamate receptor 4 (Rattus norvegicus, UniProt P19493); test: Activity at rat cloned iGluR4 expressed in human HEK293 cells by calcium imaging assay; assay type: cell-based; how it was run: as §1

Metabotropic glutamate receptor 1, sequence (P23385 whole entry): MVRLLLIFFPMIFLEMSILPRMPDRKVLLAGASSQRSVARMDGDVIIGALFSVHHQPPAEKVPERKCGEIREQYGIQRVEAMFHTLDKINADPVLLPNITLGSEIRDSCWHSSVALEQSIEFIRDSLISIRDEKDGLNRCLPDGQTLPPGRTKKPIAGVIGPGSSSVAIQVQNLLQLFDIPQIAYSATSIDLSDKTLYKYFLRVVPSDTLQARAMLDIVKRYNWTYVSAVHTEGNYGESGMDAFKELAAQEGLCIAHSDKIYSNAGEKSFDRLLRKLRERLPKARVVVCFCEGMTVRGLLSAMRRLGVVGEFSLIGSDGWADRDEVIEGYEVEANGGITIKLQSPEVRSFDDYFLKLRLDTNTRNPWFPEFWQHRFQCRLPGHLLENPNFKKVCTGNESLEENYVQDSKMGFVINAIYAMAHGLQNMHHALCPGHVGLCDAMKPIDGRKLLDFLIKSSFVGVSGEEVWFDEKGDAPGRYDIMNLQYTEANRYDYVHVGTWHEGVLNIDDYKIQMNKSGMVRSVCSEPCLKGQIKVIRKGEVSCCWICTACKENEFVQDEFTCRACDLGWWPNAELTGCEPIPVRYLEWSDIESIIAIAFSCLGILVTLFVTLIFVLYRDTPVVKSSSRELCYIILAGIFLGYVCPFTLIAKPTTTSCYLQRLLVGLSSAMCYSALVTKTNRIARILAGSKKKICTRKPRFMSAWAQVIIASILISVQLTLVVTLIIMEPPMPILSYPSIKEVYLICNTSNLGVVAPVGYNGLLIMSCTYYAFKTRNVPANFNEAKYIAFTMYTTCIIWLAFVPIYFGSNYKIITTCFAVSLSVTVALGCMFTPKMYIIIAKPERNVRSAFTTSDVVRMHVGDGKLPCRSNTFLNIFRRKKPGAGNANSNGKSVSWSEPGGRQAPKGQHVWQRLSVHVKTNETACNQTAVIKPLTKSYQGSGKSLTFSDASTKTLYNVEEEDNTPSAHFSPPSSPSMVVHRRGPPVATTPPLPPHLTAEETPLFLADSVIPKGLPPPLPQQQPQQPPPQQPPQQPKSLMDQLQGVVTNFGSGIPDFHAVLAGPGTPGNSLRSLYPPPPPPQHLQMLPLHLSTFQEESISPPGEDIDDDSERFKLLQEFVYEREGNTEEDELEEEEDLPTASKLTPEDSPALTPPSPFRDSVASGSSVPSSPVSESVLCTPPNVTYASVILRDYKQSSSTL
Glutamate receptor 3 (Rattus norvegicus), sequence (P19492 whole entry): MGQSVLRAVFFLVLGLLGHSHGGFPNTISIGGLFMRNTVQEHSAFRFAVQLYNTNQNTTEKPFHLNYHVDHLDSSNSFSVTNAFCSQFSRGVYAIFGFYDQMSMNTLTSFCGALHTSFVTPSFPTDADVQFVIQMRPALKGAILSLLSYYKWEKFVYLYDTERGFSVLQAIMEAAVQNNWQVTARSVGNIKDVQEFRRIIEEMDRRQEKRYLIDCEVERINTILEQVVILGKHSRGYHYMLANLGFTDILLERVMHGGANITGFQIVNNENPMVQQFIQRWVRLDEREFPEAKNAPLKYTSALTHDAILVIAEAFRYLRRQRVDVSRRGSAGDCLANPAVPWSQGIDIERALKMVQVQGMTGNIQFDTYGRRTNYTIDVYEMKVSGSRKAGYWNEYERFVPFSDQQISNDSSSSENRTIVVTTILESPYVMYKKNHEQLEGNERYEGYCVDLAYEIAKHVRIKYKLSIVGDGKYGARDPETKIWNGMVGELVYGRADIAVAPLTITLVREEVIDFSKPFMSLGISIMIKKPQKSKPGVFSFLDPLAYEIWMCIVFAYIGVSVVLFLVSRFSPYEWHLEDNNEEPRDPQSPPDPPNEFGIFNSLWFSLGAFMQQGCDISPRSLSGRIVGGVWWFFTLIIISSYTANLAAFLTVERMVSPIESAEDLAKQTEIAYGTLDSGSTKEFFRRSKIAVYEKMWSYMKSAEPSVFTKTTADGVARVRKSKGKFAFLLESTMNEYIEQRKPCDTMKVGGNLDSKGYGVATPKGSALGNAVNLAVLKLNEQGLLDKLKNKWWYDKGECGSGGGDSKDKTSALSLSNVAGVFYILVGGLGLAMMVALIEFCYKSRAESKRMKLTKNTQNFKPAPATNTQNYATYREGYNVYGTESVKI
Glutamate receptor 3, sequence (P19492 whole entry): as above
Glutamate receptor ionotropic, kainate 1, sequence (P22756 whole entry): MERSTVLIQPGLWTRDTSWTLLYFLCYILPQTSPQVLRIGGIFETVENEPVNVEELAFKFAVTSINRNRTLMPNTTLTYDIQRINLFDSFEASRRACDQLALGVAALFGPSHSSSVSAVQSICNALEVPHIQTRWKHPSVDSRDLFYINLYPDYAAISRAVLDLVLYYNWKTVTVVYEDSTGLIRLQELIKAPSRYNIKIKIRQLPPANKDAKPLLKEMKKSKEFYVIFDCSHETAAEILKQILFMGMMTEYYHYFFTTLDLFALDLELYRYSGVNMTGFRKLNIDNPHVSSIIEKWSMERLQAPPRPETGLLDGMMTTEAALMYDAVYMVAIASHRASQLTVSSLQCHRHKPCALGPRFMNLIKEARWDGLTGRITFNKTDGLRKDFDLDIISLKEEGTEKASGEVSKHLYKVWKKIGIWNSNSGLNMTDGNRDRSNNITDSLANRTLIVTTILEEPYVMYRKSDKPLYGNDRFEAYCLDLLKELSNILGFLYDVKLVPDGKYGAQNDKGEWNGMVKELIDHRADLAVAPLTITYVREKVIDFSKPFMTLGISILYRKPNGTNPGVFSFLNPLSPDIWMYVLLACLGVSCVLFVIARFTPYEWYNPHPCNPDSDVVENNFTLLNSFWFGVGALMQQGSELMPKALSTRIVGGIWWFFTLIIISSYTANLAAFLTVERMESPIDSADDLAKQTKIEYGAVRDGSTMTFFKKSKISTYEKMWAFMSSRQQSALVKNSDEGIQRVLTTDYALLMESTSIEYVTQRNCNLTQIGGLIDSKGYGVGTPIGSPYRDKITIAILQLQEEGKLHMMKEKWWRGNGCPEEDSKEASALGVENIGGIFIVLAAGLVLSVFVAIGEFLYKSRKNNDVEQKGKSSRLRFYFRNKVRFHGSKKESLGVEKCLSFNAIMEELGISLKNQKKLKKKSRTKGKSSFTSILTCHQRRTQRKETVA
Glutamate receptor ionotropic, kainate 1 (Rattus norvegicus), sequence (P22756 whole entry): as above
Glutamate receptor 1, sequence (P19490 whole entry): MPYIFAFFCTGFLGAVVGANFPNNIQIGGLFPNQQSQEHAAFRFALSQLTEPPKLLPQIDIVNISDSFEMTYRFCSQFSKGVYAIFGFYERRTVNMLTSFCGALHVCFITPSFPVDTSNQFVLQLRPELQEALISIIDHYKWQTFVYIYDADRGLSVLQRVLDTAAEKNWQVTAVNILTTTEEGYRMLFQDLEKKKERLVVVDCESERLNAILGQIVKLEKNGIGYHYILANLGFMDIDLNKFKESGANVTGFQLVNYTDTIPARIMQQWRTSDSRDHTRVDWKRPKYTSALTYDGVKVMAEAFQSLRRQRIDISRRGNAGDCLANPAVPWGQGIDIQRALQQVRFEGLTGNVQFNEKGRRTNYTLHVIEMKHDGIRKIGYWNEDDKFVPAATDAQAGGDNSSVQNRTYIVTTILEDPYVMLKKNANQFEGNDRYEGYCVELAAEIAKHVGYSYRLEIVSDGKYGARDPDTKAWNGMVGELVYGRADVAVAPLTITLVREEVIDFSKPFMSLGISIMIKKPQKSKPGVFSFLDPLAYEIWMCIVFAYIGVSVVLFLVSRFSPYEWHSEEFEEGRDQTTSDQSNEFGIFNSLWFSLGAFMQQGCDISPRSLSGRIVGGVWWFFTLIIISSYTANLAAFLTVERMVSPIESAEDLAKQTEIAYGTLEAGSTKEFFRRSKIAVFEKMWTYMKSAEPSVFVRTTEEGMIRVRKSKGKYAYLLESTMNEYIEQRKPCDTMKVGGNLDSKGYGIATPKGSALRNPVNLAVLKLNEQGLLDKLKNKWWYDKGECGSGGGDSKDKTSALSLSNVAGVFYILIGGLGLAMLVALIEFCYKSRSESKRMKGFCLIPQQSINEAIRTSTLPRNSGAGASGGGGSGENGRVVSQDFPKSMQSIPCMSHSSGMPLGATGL
Glutamate receptor 1 (Rattus norvegicus), sequence (P19490 whole entry): as above
Glutamate receptor 2, sequence (P19491 whole entry): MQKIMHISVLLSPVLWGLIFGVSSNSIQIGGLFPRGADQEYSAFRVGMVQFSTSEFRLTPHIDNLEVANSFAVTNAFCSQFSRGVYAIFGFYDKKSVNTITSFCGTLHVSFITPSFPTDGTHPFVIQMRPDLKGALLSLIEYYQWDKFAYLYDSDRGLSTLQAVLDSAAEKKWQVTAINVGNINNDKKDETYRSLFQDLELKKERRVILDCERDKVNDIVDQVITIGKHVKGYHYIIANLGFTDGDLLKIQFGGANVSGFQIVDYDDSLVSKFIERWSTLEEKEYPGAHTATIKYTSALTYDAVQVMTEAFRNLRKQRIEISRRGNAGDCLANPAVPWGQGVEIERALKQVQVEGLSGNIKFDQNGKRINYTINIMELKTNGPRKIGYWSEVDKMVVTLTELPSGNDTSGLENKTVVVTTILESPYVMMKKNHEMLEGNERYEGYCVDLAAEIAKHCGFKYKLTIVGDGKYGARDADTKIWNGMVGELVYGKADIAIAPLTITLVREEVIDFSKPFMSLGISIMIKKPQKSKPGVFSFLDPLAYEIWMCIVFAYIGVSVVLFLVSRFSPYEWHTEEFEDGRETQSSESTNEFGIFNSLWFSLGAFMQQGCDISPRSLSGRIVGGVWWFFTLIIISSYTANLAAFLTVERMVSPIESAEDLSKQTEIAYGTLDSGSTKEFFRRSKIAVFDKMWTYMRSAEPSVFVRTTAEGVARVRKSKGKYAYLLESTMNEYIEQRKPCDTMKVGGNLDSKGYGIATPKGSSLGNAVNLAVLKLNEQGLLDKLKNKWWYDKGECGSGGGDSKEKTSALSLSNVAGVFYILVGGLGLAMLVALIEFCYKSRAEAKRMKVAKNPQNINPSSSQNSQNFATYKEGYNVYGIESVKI
Glutamate receptor 2 (Rattus norvegicus), sequence (P19491 whole entry): as above

Structure (SMILES): N[C@H](C(=O)O)c1cc(O)no1 [IBOTENIC ACID]
- Activity [1]: 8%
- Activity [2]: 96%
- Activity [3]: 1%
- Activity [4]: 2%
- Activity [5]: 6%
- IC50 [6]: > 100 µM
- IC50 [7]: 22 µM
- Log IC50 [7]: -4.66
- Activity [8]: 32%

Structure (SMILES): N[C@H](C(=O)O)[C@H]1CC(O)=NO1
- Activity [1]: 12%
- Activity [2]: 11%
- EC50 [9]: 84 µM
- EC50 [10]: > 1 mM
- Activity [3]: 23%
- Activity [4]: 20%
- EC50 [11]: > 1 mM
- EC50 (Glutamate receptor 2): > 1 mM
- EC50 (Glutamate receptor 1): > 1 mM
- EC50 (Glutamate receptor 3; read-out: EC50): > 1000 µM
- EC50 ([12]; read-out: EC50): 82 µM
- Ki (Glutamate NMDA receptor): 95 µM
- Log Ki (Glutamate NMDA receptor): -4.03
- EC50 [13]: > 1 mM
- EC50 (Glutamate receptor 4): > 1 mM
- Activity [5]: 35%
- IC50 [6]: > 100 µM
- IC50 [7]: 36 µM
- Log IC50 [7]: -4.45
- Activity [8]: 90%

Structure (SMILES): N[C@@H](C(=O)O)[C@H]1CC(O)=NO1
- Activity [1]: 10%
- Activity [2]: 11%
- EC50 [9]: > 1000 µM
- EC50 [10]: > 1 mM
- Activity [3]: 10%
- Activity [4]: 13%
- EC50 [11]: > 1 mM
- EC50 (Glutamate receptor 2): > 1 mM
- EC50 (Glutamate receptor 1): > 1 mM
- EC50 (Glutamate receptor 3; read-out: EC50): > 1000 µM
- EC50 ([12]; read-out: EC50): > 1000 µM
- Ki (Glutamate NMDA receptor): 0.67 µM
- Log Ki (Glutamate NMDA receptor): -6.19
- EC50 [13]: > 1 mM
- EC50 (Glutamate receptor 4): > 1 mM
- Activity [5]: 15%
- IC50 [6]: > 100 µM
- IC50 [7]: > 100 µM
- Activity [8]: 9%

Structure (SMILES): N[C@@H](C(=O)O)[C@@H]1CC(O)=NO1
- Activity [1]: 8%
- Activity [2]: 15%
- EC50 [9]: > 1000 µM
- EC50 [10]: > 1 mM
- Activity [3]: 10%
- Activity [4]: 14%
- EC50 [11]: > 1 mM
- EC50 (Glutamate receptor 2): > 1 mM
- EC50 (Glutamate receptor 1): > 1 mM
- EC50 (Glutamate receptor 3; read-out: EC50): > 1000 µM
- EC50 ([12]; read-out: EC50): > 1000 µM
- Ki (Glutamate NMDA receptor): 75 µM
- EC50 [13]: > 1 mM
- EC50 (Glutamate receptor 4): > 1 mM
- Activity [5]: 13%
- IC50 [6]: 12 µM
- Log IC50 [6]: -4.92
- IC50 [7]: 11 µM
- Log IC50 [7]: -4.95
- Activity [8]: 7%

Structure (SMILES): N[C@H](C(=O)O)[C@@H]1CC(O)=NO1
- Activity [1]: 91%
- Activity [2]: 91%
- EC50 [9]: > 1000 µM
- EC50 [10]: 0.28 mM
- Activity [3]: 88%
- Activity [4]: 74%
- EC50 [11]: > 1 mM
- EC50 (Glutamate receptor 2): 0.48 mM
- EC50 (Glutamate receptor 1): 0.12 mM
- EC50 (Glutamate receptor 3; read-out: EC50): 170 µM
- EC50 (Glutamate receptor 3; read-out: Log EC50 (converted)): 155 µM
- EC50 ([12]; read-out: EC50): 610 µM
- Ki (Glutamate NMDA receptor): 41 µM
- EC50 [13]: 0.082 mM
- EC50 (Glutamate receptor 4): 0.03 mM
- Activity [5]: 90%
- IC50 [6]: 0.95 µM
- Log IC50 [6]: -6.02
- IC50 [7]: 0.29 µM
- Log IC50 [7]: -6.55
- Activity [8]: 91%

Structure (SMILES): NC(C(=O)O)C1CC(O)=NO1 (racemic; form 2) [TRICHOLOMIC ACID]
- EC50 [9]: 100 µM
- EC50 ([12]; read-out: EC50): 110 µM
- EC50 ([12]; read-out: Log EC50 (converted)): 79.4 µM
- IC50 (Glutamate NMDA receptor): 73 µM
- IC50 [6]: 19 µM
- Log IC50 [6]: -4.73
- IC50 [7]: 6 µM
- Log IC50 [7]: -5.22

Structure (SMILES): N[C@H](C(=O)O)c1cc(=O)[nH]o1 [IBOTENIC ACID]
- EC50 [10]: > 1 mM
- EC50 [11]: > 1 mM
- EC50 (Glutamate receptor 2): > 1 mM
- EC50 (Glutamate receptor 1): > 1 mM
- EC50 (Glutamate receptor 3; read-out: EC50): > 1000 µM
- EC50 ([12]; read-out: EC50): 43 µM
- EC50 [13]: > 1 mM
- EC50 (Glutamate receptor 4): > 1 mM

Structure (SMILES): NC(C(=O)O)C1CC(O)=NO1 (racemic; form 1) [TRICHOLOMIC ACID]
- EC50 [9]: > 1000 µM
- EC50 [11]: > 1 mM
- EC50 ([12]; read-out: EC50): 790 µM
- IC50 (Glutamate NMDA receptor): 1.5 µM
- IC50 [6]: 1.1 µM
- Log IC50 [6]: -5.86
- IC50 [7]: 0.76 µM
- Log IC50 [7]: -6.14
